{
  "source": "PubChem BioAssay AID489031",
  "about": "(Sanford-Burnham Center for Chemical Genomics, 2010)",
  "note": "About 1,000 (0.3%) of roughly 330,000 compounds were called active. Shown is part of a subset that was picked to be rich in actives. Unmarked numbers belong to inactive results.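 The calls were made as follows: active = activity change at or below -40% at 20 µM; inactive = the rest.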",
  "data": [
    {"biological_target": "Apoptotic protease-activating factor 1 (Homo sapiens) (UniProt O14727)", "sequence (O14727 whole entry, looked up)": "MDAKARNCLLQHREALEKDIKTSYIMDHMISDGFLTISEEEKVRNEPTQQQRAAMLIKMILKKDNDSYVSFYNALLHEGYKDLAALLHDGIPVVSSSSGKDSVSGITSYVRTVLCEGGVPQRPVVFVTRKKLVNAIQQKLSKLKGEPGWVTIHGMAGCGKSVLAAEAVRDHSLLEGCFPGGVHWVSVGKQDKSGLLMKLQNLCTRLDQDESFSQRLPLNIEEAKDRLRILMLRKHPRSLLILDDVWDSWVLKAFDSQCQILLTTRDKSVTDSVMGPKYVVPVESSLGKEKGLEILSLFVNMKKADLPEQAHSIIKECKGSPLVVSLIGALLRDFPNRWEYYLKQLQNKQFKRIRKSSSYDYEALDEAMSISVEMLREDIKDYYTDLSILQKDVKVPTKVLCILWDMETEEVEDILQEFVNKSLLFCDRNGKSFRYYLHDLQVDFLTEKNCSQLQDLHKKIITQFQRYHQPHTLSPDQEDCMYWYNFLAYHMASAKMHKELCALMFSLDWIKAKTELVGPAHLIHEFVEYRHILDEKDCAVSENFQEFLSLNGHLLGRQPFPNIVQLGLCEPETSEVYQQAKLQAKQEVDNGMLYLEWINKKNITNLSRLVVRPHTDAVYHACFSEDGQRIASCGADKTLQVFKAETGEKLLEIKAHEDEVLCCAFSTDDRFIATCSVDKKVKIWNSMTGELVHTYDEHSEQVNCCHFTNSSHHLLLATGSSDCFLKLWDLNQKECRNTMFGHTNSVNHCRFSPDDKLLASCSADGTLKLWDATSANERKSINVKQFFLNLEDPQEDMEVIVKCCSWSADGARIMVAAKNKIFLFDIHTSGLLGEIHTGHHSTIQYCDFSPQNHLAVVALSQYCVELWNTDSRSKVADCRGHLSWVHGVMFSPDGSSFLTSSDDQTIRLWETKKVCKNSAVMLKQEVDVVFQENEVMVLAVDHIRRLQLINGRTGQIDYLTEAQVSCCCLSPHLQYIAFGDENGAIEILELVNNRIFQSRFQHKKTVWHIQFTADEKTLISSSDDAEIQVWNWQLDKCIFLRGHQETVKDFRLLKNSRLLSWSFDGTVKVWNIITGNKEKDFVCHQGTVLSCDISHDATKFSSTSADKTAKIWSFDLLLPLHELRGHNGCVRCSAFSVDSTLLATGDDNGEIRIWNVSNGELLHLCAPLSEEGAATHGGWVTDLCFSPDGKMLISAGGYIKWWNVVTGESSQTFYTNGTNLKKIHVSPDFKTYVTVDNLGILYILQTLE", "experiment": "activators of human Apaf-1 apoptosome, primary screen, biochemical, DEVD-Rh110 fluorescence, uHTS (AID 489031)", "conditions": "Apaf-1 apoptosome caspase-3 activation, at 20 µM, stronger effect = lower value", "outline": "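System: Reconstituted apoptosome of Apaf-1, cytochrome c, caspase-9, procaspase-3 | Reagent: dATP, cytochrome c, and (Z-DEVD)2-Rh110 caspase-3 substrate | Times: 30 min compound preincubation and 50 min reaction, both room temperature | Detection: Caspase-3-released Rh110 fluorescence, 540 nm emission, 480 nm excitation | Measure: Caspase-3 activity via Apaf-1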", "values": [
      {"smiles": "CCOc1[nH]n(-c2ccc(Cl)cc2)c(=O)c1C=Nc1ccc(O)cc1", "activity change, negative = activation": "66.9%"},
      {"smiles": "CC1COc2ccccc2N1C(=O)c1cccnc1Cl", "note": "(centres undefined)", "activity change, negative = activation": "-62.8% (active)"},
      {"smiles": "COCCn1nnnc1C(c1cc2ccc(OC)cc2[nH]c1=O)N1CCc2ccccc2C1", "note": "(centres undefined)", "activity change, negative = activation": "56.8%"},
      {"smiles": "CN1CCN(c2ccccc2NC(=O)COc2ccc(C3CCCCC3)cc2)CC1", "activity change, negative = activation": "43.6%"},
      {"smiles": "COc1ccccc1OCC(=O)Nc1c2c(nn1-c1ccc(F)cc1)CS(=O)(=O)C2", "activity change, negative = activation": "-88% (active)"},
      {"smiles": "CCc1nn(CCCN2CCN(c3cccc(Cl)c3)CC2)c(=O)n1CCOc1ccccc1", "activity change, negative = activation": "23.5%"},
      {"smiles": "CCn1cc(CN2CCC(C(=O)Nc3cccc(-c4cccc(Cl)c4)c3)CC2)c(C)n1", "activity change, negative = activation": "40.5%"},
      {"smiles": "C=CCNC(=O)c1ccc(C)c(Br)c1", "activity change, negative = activation": "-44.1% (active)"},
      {"smiles": "COc1cc(C(=O)NCc2nnc(SCC(=O)Nc3nc4ccc(C)cc4s3)o2)cc(OC)c1OC", "activity change, negative = activation": "-87.4% (active)"},
      {"smiles": "CCN1C(=O)c2cccc3c(N)ccc1c23", "activity change, negative = activation": "97.1%"},
      {"smiles": "CCCCNC(=O)C(C)N(CCN(C)C)C(=O)CCCCCN1C(=O)NC(c2ccc(Cl)cc2)C(C(=O)OCc2ccccc2)=C1C", "note": "(centres undefined)", "activity change, negative = activation": "67.1%"},
      {"smiles": "CCOC(=O)N1CCC(NC(=O)C(C)n2c3ccccc3c3cnn(C)c(=O)c32)CC1", "note": "(centres undefined)", "activity change, negative = activation": "44.6%"},
      {"smiles": "O=c1[nH]c2c(c(=O)n1Cc1ccccc1)CCC2", "activity change, negative = activation": "-300% (active)"},
      {"smiles": "CCOC(=O)c1ccc(Nc2cc3ccccc3c(=O)[nH]2)cc1", "activity change, negative = activation": "92.5%"},
      {"smiles": "CCN(CC)CCOc1ccc2c(c1)C(=NNC(=O)c1ccccn1)c1cc(OCCN(CC)CC)ccc1-2", "activity change, negative = activation": "52.5%"},
      {"smiles": "CCc1ccc(CNC(=O)C2CCN(c3nnc(C)c4c(C)n(-c5ccc(C)cc5)nc34)CC2)cc1", "activity change, negative = activation": "42.3%"},
      {"smiles": "CCC(C)(C)c1ccc(OCC(=O)N(C)C)c(C(C)(C)CC)c1", "activity change, negative = activation": "56.5%"},
      {"smiles": "CCCC[C@@H]1CN=C(N)N1CCc1cc(C(F)(F)F)cc(C(F)(F)F)c1", "activity change, negative = activation": "52.3%"},
      {"smiles": "O=c1[nH]cnc2c1c(-c1ccccc1)cn2-c1ccc(F)cc1", "activity change, negative = activation": "-47% (active)"},
      {"smiles": "Cc1ccsc1/C=N/NC(=O)Cc1cc(=O)[nH][nH]1", "activity change, negative = activation": "58.3%"},
      {"smiles": "O=C(NCc1ccccn1)c1ccc2nc(-c3ccco3)c(-c3ccco3)nc2c1", "activity change, negative = activation": "60.6%"},
      {"smiles": "O=C(CSc1ccc(-c2ccc(-n3cccn3)cc2)nn1)Nc1ccc([N+](=O)[O-])cc1", "activity change, negative = activation": "-70.1% (active)"},
      {"smiles": "Cc1[nH]n(-c2ccccc2)c(=O)c1/C=N/NC(=O)c1ccoc1C", "activity change, negative = activation": "61.5%"},
      {"smiles": "COCCNC(=O)Nc1ccc2nc(-c3ccco3)c(-c3ccco3)nc2c1", "activity change, negative = activation": "64.8%"},
      {"smiles": "Cc1cc2oc3ccc(NCCC4CCCN4C)cc3c(=O)c2cc1C", "note": "(centres undefined)", "activity change, negative = activation": "46.9%"},
      {"smiles": "O=C1NNC(c2ccccc2)=N/C1=C\\c1ccc(Cl)cc1", "activity change, negative = activation": "50.6%"},
      {"smiles": "O=c1cc(N2CCCCC2)c(-c2ccccc2)nn1Cc1cccc(F)c1", "activity change, negative = activation": "44%"},
      {"smiles": "C=CCC[C@H](Cc1ccc(F)cc1)C(=O)OC[C@@H](NC(=O)[C@@H](CC=C)CC(=O)N[C@H](CO)Cc1ccccc1)C(C)(C)C", "activity change, negative = activation": "40.6%"},
      {"smiles": "CC[N+](C)(CC)CCC[n+]1c(-c2ccccc2)c2cc(N)ccc2c2ccc(N)cc21", "activity change, negative = activation": "98.2%"},
      {"smiles": "O=C(CN1C(=O)C2C3C=CC(C3)C2C1=O)NCCc1ccccc1Cl", "note": "(centres undefined)", "activity change, negative = activation": "-99.8% (active)"},
      {"smiles": "Cc1nn(CC(=O)Nc2ccc(C#N)cc2)c(C)c1[N+](=O)[O-]", "activity change, negative = activation": "-116% (active)"},
      {"smiles": "CCOC(=O)C1CCN(C(=O)c2cccc(S(=O)(=O)N(CC)c3ccccc3)c2)CC1", "activity change, negative = activation": "45.2%"},
      {"smiles": "Cc1ccc(S(=O)(=O)N2CCN(C(=O)c3ccccc3-c3nc4ccccc4s3)CC2)c(C)c1", "activity change, negative = activation": "40.3%"},
      {"smiles": "c1ccc(C[C@H]2CNCCN2CCC23CC4CC(CC(C4)C2)C3)cc1", "activity change, negative = activation": "47.5%"},
      {"smiles": "NC(N)=NCCCc1cn(CC(=O)N2CCNCC2)nn1", "activity change, negative = activation": "40.2%"},
      {"smiles": "CCN1C(=NCc2ccc(OC)cc2)N[C@@H](CCc2ccccc2)[C@H](C(=O)NCc2ccc(OC)cc2)[C@H]1C", "activity change, negative = activation": "40.4%"},
      {"smiles": "COc1ccc(Cl)cc1NC(=O)CCS(=O)(=O)c1ccc(Br)cc1", "activity change, negative = activation": "-182% (active)"},
      {"smiles": "C=CC1=C(C(=O)O)N2C(=O)[C@@H](NC(=O)/C(=N\\OCC(=O)O)c3csc(N)n3)[C@H]2SC1", "activity change, negative = activation": "-78% (active)"},
      {"smiles": "C=CCn1c(N)c(C(=O)OCC(C)C)c2nc3ccccc3nc21", "activity change, negative = activation": "54.1%"}
    ]}
  ]
}
